In test [1] the target is T1, Kappa-type opioid receptor (Cavia porcellus, UniProt P41144). As to the kind of experiment: Binding affinity towards Opioid receptor kappa 1 in guinea pig brain membranes using [3H]U-69593 as radioligand. The class given is cell membranes, Membrane. The gist of the method: (§1)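 Competitive displacement binding on guinea pig brain membranes. Each receptor was labelled with its own tritiated radioligand: [³H]DAMGO (μ agonist) for μ, [³H]naltrindole (δ antagonist) for δ, and [³H]U69593 (κ agonist) for κ. The method follows an earlier protocol.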
T1 sequence (P41144 whole entry): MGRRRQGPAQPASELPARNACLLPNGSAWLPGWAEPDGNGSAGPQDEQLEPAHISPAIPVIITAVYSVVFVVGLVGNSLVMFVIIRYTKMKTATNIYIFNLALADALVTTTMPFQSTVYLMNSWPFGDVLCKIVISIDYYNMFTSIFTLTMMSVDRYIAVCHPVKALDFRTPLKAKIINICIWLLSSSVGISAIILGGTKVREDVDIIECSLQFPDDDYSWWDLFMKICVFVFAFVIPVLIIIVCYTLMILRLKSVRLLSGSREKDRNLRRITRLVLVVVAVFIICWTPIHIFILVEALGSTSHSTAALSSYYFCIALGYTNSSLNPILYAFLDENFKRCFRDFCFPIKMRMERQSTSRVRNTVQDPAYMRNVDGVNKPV

Test [2] deals with Mu-type opioid receptor (Cavia porcellus, UniProt P97266). As to the kind of experiment: Binding affinity towards Opioid receptor mu 1 in guinea pig brain membranes using [3H]DAMGO as radioligand. Type of test: cell membranes, Membrane. The gist of the method:
as §1

Test [3] deals with Opioid receptors; mu & kappa (Homo sapiens) (UniProt P41145+P35372). Nature of the test: Selectivity ratio of kappa opioid receptor to that of mu opioid receptor in guinea pig brain membranes. Type of test: cell membranes. Conditions: Cavia porcellus; target entry is the homologue from another species.
Chain of Opioid receptors; mu & kappa (Homo sapiens) (P35372 whole entry, looked up): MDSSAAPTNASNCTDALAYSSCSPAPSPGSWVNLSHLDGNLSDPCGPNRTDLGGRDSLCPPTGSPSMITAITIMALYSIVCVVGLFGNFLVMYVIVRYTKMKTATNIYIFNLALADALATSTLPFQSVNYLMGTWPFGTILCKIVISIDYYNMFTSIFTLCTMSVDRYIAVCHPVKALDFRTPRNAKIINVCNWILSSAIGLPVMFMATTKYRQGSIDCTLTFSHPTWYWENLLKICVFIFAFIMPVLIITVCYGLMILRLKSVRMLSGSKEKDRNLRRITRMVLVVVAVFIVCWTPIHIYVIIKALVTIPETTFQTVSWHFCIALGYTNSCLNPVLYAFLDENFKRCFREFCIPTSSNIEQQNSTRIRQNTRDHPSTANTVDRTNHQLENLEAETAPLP
Chain of Opioid receptors; mu & kappa (Homo sapiens) (P41145 whole entry, looked up): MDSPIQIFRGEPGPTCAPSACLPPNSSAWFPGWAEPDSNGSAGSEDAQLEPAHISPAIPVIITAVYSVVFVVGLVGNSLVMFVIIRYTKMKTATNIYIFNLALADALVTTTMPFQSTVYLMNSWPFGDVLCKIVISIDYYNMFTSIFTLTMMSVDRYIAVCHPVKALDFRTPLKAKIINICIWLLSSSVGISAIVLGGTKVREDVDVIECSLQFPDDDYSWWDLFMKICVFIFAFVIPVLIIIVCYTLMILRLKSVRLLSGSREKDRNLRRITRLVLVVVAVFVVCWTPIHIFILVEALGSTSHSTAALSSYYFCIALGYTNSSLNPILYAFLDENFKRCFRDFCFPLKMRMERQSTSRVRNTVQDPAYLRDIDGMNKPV
Test [4] has as its target Opioid receptors; delta & kappa (Homo sapiens) (UniProt P41145+P41143). Nature of the test: Selectivity ratio of kappa opioid receptor to that of delta opioid receptor in guinea pig brain membranes. Type of test: cell membranes. The conditions noted are these: Cavia porcellus; target entry is the homologue from another species.
The target of test [5] is T1, Kappa-type opioid receptor. As to the kind of experiment: Binding affinity towards guinea pig Opioid receptor kappa 1 using radioligand [3H]U-69593. The method in brief: as §1
The nature of test [6]: Binding affinity towards Opioid receptor delta 1 in guinea pig brain membranes using [3H]naltrindole as radioligand.

Chain of Mu-type opioid receptor (P97266 whole entry): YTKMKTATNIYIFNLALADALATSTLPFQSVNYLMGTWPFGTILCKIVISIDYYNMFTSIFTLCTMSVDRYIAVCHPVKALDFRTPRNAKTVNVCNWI
Chain of Opioid receptors; delta & kappa (Homo sapiens) (P41143 whole entry, looked up): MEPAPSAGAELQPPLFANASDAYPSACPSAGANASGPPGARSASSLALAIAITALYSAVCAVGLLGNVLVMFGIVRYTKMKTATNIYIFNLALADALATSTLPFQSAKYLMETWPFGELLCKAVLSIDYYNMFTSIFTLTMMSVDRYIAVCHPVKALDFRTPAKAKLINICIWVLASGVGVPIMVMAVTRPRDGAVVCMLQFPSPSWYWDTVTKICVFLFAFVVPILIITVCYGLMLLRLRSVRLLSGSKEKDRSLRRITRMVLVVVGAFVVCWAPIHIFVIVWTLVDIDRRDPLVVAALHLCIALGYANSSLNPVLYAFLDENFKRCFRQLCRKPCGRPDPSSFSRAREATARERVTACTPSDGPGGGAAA
Chain of Opioid receptors; delta & kappa (Homo sapiens) (P41145 whole entry, looked up): as the sequence (P41145 whole entry, looked up) above

Turning to `CCOCCN1CC[C@]23CCCC[C@H]2[C@H]1Cc1cc(O)ccc13`, the Ki in test [1] came out at 0.33 nM; in test [2], 0.26 nM. For the same compound, the values for the Selectivity in test [3] and in test [4] were 0.8 and 16, respectively.
Turning to `Oc1ccc2c(c1)C[C@@H]1[C@@H]3CCCC[C@]23CCN1CC=CI`, the Ki in test [5] was determined as 0.65 nM; in test [2], 0.42 nM. In addition, the results for the Selectivity in test [3] and in test [4] were 0.6 and 51, respectively.
Regarding `Oc1ccc2c(c1)C[C@@H]1[C@@H]3CCCC[C@]23CCN1CCCF`, the figures for the Ki in test [1] and in test [2] were 0.083 nM and 0.18 nM, respectively. The Selectivity came to 2 in test [3] and 10 in test [4].
Take `C=CCN1CC[C@]23CCCC[C@H]2[C@H]1Cc1cc(O)ccc13`: the Ki in test [5] stood at 0.16 nM; in test [2], 0.34 nM. For the same compound, the results for the Selectivity in test [3] and in test [4] were 2 and 26, respectively.
Taken in the same sequence, the figures for `N#CCCCN1CC[C@]23CCCC[C@H]2[C@H]1Cc1cc(O)ccc13` were 0.38 nM, 0.16 nM, 0.42 and 8.
Taken in the same sequence, the figures for `Oc1ccc2c(c1)C[C@@H]1[C@@H]3CCCC[C@]23CCN1C/C=C/I` were 0.037 nM, 0.0048 nM, 0.13 and 730.
Taken in the same sequence, the figures for `Oc1ccc2c(c1)C[C@@H]1[C@@H]3CCCC[C@]23CCN1Cc1ccccc1` were 1.9 nM, 20 nM, 11 and 220.
Take `O=C(CCN1CC[C@]23CCCC[C@H]2[C@H]1Cc1cc(O)ccc13)c1ccccc1`: the Ki in test [5] was determined as 9.9 nM; in test [2], 0.43 nM. The Selectivity in test [3] was 0.04; in test [4] it was 2.
As for `Oc1ccc2c(c1)C[C@@H]1[C@@H]3CCCC[C@]23CCN1Cc1ccco1`, the values for the Ki in test [5] and in test [2] were 0.13 nM and 0.54 nM, respectively. The Selectivity in test [3] is 4; in test [4] it was 65.
Turning to `Oc1ccc2c(c1)C[C@@H]1[C@@H]3CCCC[C@]23CCN1CCOc1ccccc1`, the Ki was 15 nM in test [5] and 0.92 nM in test [2]. Further, the Selectivity in test [3] turned out to be 0.06; in test [4], 2.
In the case of `C#CCN1CC[C@]23CCCC[C@H]2[C@H]1Cc1ccc(O)cc13`, the Ki in test [5] was found to be 0.003 nM; in test [2] it was 0.0032 nM. The Selectivity stood at 1 in test [3] and 210 in test [4].
In the case of `N#CCCN1CC[C@]23CCCC[C@H]2[C@H]1Cc1cc(O)ccc13`, the Ki is 0.23 nM in test [5] and 0.33 nM in test [2]. Moreover, the Selectivity in test [3] turned out to be 1.4; in test [4], 11.
With `O=C(CCN1CC[C@]23CCCC[C@H]2[C@H]1Cc1cc(O)ccc13)c1ccco1`, the Ki in test [5] is 7.9 nM; in test [2], 0.28 nM. Besides, the Selectivity in test [3] was found to be 0.035; in test [4], 5.
For `CC(C)CN1CC[C@]23CCCC[C@H]2[C@H]1Cc1cc(O)ccc13`, the values for the Ki in test [1] and in test [2] were 0.16 nM and 0.54 nM, respectively. In addition, the Selectivity came to 3 in test [3] and 35 in test [4].
Regarding `Oc1ccc2c(c1)[C@@]13CCCC[C@H]1[C@@H](C2)N(CC1CCC1)CC3` [BUTORPHAN], the Ki was 0.07 nM in test [1] and 1.3 nM in test [6]. The Selectivity was determined as 2 in test [3] and 18 in test [4].
In turn, `Oc1ccc2c(c1)[C@@]13CCCC[C@H]1[C@@H](C2)N(CC1CC1)CC3` [CYCLORPHAN] registered a Ki in test [6] of 0.22 nM.
On to `Oc1ccc2c(c1)C[C@@H]1[C@@H]3CCCC[C@]23CCN1CCC(F)(F)F`, for which the Ki in test [5] came to 1.3 nM; in test [2], 2.3 nM. Also, the Selectivity in test [3] turned out to be 2; in test [4] it was 21.
In the case of `Oc1ccc2c(c1)C[C@@H]1[C@@H]3CCCC[C@]23CCN1CCc1ccccc1`, the inhibition constant (Ki) in test [5] was found to be 1.3 nM; in test [2], 0.12 nM. For the same compound, the Selectivity in test [3] stood at 0.092; in test [4] it was 2.
As to `CN1CC[C@]23CCCC[C@H]2[C@H]1Cc1ccc(O)cc13` [LEVORPHANOL], the Ki in test [6] worked out at 4.2 nM. Moreover, the Selectivity in test [3] worked out at 0.09; in test [4], 2.
On to `Oc1ccc2c(c1)C[C@@H]1[C@@H]3CCCC[C@]23CCN1CCC(O)c1cccs1` (some centres undefined), for which the Ki in test [5] worked out at 25 nM; in test [2] it was 4.1 nM. For the same compound, the Selectivity was 0.2 in test [3] and 4 in test [4].
Taken in the same sequence, the figures for `Oc1ccc2c(c1)C[C@@H]1[C@@H]3CCCC[C@]23CCN1CCC(O)c1ccccc1` (some centres undefined) were 57 nM, 21 nM, 0.4 and 2.
With `O=C(CCN1CC[C@]23CCCC[C@H]2[C@H]1Cc1cc(O)ccc13)c1cccs1`, the Ki was 4.5 nM in test [5] and 0.27 nM in test [2]. Besides, the Selectivity was 0.06 in test [3] and 2 in test [4].
With `Oc1ccc2c(c1)C[C@@H]1[C@@H]3CCCCC23CCN1CC1CCCCC1`, the Ki in test [1] turned out to be 1.5 nM; in test [2], 18 nM. Besides, the Selectivity in test [3] turned out to be 12; in test [4] it was 46.
As to `Oc1ccc2c(c1)C[C@@H]1[C@@H]3CCCCC23CCN1Cc1cccs1`, the figures for the Ki in test [5] and in test [2] were 0.32 nM and 1.5 nM, respectively. Further, the Selectivity came out at 5 in test [3] and 160 in test [4].
For the compound `COCCN1CC[C@]23CCCC[C@H]2[C@H]1Cc1cc(O)ccc13`, the Ki in test [5] amounted to 0.094 nM; in test [2] it was 0.11 nM. The Selectivity in test [3] was 1; in test [4], 6.
Consider `Oc1ccc2c(c1)C[C@@H]1[C@@H]3CCCCC23CCN1CC1CCCC1`, for which the values for the Ki in test [1] and in test [2] were 0.21 nM and 0.96 nM, respectively. For the same compound, the Selectivity in test [3] is 5; in test [4], 33.
On to `Oc1ccc2c(c1)C[C@@H]1[C@@H]3CCCC[C@]23CCN1CCC(O)c1ccco1` (some centres undefined), for which the figures for the Ki in test [5] and in test [2] were 12 nM and 4.2 nM, respectively. Also, the Selectivity in test [3] was 0.35; in test [4], 2.

The record behind these values is ChEMBL document CHEMBL1134817, “Mixed kappa agonists and mu agonists/antagonists as potential pharmacotherapeutics for cocaine abuse: synthesis and opioid receptor binding affinity of N-substituted derivatives of morphinan” (Bioorg Med Chem Lett, 2001).
